Results gathered from unrelated publications.
Target: Dual serine/threonine and tyrosine protein kinase (DSTYK, Homo sapiens, UniProt Q6XUX3)
One construct used (Q6XUX3 1-929): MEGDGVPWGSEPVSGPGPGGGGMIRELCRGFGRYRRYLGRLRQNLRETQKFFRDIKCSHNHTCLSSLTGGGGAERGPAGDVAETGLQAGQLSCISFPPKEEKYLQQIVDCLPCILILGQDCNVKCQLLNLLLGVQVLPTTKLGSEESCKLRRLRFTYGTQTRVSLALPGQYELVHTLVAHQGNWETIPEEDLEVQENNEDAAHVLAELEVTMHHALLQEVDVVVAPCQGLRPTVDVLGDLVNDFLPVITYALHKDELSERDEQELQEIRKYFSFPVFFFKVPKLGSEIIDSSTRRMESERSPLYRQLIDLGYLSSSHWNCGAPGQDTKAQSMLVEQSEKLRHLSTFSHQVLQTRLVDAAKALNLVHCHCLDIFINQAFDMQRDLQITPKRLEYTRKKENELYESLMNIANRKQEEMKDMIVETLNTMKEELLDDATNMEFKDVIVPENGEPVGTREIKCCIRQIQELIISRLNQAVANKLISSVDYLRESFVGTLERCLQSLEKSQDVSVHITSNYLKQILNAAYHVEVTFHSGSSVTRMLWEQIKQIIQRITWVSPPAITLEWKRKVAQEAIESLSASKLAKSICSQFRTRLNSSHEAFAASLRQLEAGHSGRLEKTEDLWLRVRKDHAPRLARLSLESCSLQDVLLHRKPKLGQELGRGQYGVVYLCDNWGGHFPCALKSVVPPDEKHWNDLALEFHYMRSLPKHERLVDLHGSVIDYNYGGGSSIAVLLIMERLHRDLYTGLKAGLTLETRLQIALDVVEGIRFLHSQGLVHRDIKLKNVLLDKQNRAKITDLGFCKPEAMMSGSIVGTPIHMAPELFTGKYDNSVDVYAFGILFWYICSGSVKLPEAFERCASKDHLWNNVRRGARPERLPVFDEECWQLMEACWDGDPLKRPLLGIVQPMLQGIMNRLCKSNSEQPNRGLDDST

SMILES	effect on	action	technique	tested at	measurement	result
Cc1ccc(Nc2nccc(N(C)c3ccc4c(C)n(C)nc4c3)n2)cc1S(N)(=O)=O	enzyme activity	inhibitor		0.5 µM	remaining activity	94.3%
CC(C)(C)c1nc2c(s1)c1nc(N)ncc1c1ccc(NS(=O)(=O)c3c(F)cccc3F)c(F)c12	enzyme activity	inhibitor	radiometric	1 µM	remaining activity	83%
CC(C)(O)[C@H]1CC[C@H](Nc2ccc3ncc(-c4cccc(C(F)(F)F)c4)n3n2)CC1	enzyme activity	inhibitor		1 µM	remaining activity	97.1%
O=C(Nc1cnn(-c2csc(C(=O)NC3COC3)c2)c1)Nc1ccccc1Cl	enzyme activity	inhibitor		5 µM	remaining activity	102%
Cc1cc(-n2nc(Cc3cc(F)cc(C(F)(F)F)c3)nc2C)ccc1C(N)=O	cell-free assay		competition with immobilised ligand	1 µM	remaining binding	97%
N#CCCc1ccc2c(c1)-c1[nH]c3ccc([N+](=O)[O-])cc3c1CC(=O)N2	cell-free assay			0.5 µM	remaining signal	67.1%
Cc1ccc(C(=O)Nc2ccc(CN3CCN(C)CC3)c(C(F)(F)F)c2)cc1C#Cc1cnc2cccnn12	enzyme activity	inhibitor		23.5 nM	remaining activity	95%
CSc1cccnc1N1CCN(Cc2nc3ccccc3[nH]2)CC1	cell-free assay		competition with immobilised ligand	1 µM	remaining binding	76%
O=C1Nc2ccc(Cl)cc2C1=Cc1cc(Cl)c(O)c(Cl)c1	cell-free assay			0.5 µM	remaining signal	89.6%
CCCOc1ccc([C@H]2[C@H](C(=O)O)[C@@H](c3ccc4c(c3)OCO4)CN2CC(=O)Nc2c(CC)cccc2CC)cc1	cell-free assay		competition with immobilised ligand	1 µM	remaining binding	73%
Nc1ncnc2occ(-c3ccc(NC(=O)Nc4cc(C(F)(F)F)ccc4F)cc3)c12	cell-free assay	inhibitor		20 µM	remaining signal	2.8%
Cc1sc(C(=O)NC2COC2)cc1-n1cc(NC(=O)Nc2c(F)cccc2Cl)cn1	enzyme activity	inhibitor		10 µM	remaining activity	96.6%
CC1=C(C#N)[C@@H](c2ccc3[nH]nc(C)c3c2)C(C#N)=C(c2ccc(Cl)cc2)N1	cell-free assay		competition with immobilised ligand	1 µM	remaining binding	100%
CC(C)(C)c1nc(-c2cccc(NS(=O)(=O)c3c(F)cccc3F)c2F)c(-c2ccnc(N)n2)s1	enzyme activity	inhibitor	radiometric	1 µM	remaining activity	82%
Cc1cnn2ncc(-c3ccnc(N(C)C)n3)c2c1	binding			1 µM	remaining binding	97%
